Assay results as given in ChEMBL document CHEMBL4354843, “Structure-Based Design of a Potent and Selective Covalent Inhibitor for SRC Kinase That Targets a P-Loop Cysteine” (J Med Chem, 2020).

Columns and labels:
[1] = molecular target: Ephrin type-B receptor 4 (Homo sapiens) (UniProt P54760); assay: Binding affinity to wild-type human partial length EPHB4 (H585 to G892 residues) expressed in bacterial expression system assessed as residual binding level at 1 uM by Kinomescan method relative to control
[2] = molecular target: Ribosomal protein S6 kinase alpha-2 (Homo sapiens) (UniProt Q15349); assay: Binding affinity to wild-type human partial length C-terminal RSK3 kinase domain 2 (V403 to K700 residues) expressed in bacterial expression system assessed as residual binding level at 1 uM by Kinomescan method relative to control
[3] = molecular target: Mitogen-activated protein kinase kinase kinase 2 (Homo sapiens) (UniProt Q9Y2U5); assay: Binding affinity to wild-type human partial length MAP3K2 (S315 to H619 residues) expressed in mammalian expression system assessed as residual binding level at 1 uM by Kinomescan method relative to control
Outline: (§1)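 Active-site-directed competition binding panel of 468 kinases (KinomeScan), compound at 1 μM. The read-out is kinase remaining bound, given as a percentage of the DMSO control. […]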

[4] = molecular target: Interferon-induced, double-stranded RNA-activated protein kinase (Homo sapiens) (UniProt P19525); assay: Binding affinity to wild-type human partial length PRKR (F247 to C551 residues) expressed in bacterial expression system assessed as residual binding level at 1 uM by Kinomescan method relative to control
Sequence of Interferon-induced, double-stranded RNA-activated protein kinase (Homo sapiens) (P19525 whole entry, the tested form may be a part): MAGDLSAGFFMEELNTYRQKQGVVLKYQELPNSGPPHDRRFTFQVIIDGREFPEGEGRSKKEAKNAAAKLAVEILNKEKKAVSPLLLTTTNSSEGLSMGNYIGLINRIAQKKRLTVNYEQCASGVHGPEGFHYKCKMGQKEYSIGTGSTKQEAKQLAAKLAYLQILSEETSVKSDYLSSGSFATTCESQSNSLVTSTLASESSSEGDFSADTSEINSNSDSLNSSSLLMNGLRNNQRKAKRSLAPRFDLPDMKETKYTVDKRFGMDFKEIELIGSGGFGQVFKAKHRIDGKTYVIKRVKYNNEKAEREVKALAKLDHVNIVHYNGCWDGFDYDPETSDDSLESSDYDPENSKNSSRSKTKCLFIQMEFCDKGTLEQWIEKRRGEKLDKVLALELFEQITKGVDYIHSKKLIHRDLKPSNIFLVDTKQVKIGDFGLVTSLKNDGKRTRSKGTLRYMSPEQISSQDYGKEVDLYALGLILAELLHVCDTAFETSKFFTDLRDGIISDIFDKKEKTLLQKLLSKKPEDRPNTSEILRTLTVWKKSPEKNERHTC

[5] = molecular target: Cyclin-dependent kinase 15 (Homo sapiens) (UniProt Q96Q40); assay: Binding affinity to wild-type human full length PFTAIRE2 (M1 to W384 residues) expressed in bacterial expression system assessed as residual binding level at 1 uM by Kinomescan method relative to control
Outline: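 Active-site-directed competition binding panel (KinomeScan) covering 468 kinases. Test agent was screened at 1 μM. The read-out is the remaining kinase signal expressed relative to a DMSO control. Scores above 35%, taken as weak binding, were not reported.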

[6] = molecular target: Activin receptor type-1B (Homo sapiens) (UniProt P36896); assay: Binding affinity to wild-type human ACVR1B (S187 to I505 residues) expressed in bacterial expression system assessed as residual binding level at 1 uM by Kinomescan method relative to control
Outline: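 KinomeScan, an active site-directed competition binding panel of 468 kinases. The test compound was at 1 μM. The readout is remaining kinase binding as a percentage of the DMSO control. Scores above 35% were treated as weak binding and not listed.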

[7] = molecular target: Serine/threonine-protein kinase BRSK2 (Homo sapiens) (UniProt Q8IWQ3); assay: Binding affinity to wild-type human full length BRSK2 (M1 to L674 residues) expressed in bacterial expression system assessed as residual binding level at 1 uM by Kinomescan method relative to control
Outline: (§2)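 Active-site-directed KinomeScan competition binding panel covering 468 kinases, compound tested at 1 μM. Each readout is the kinase signal remaining with compound, expressed as a percentage of the DMSO control. […]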

[8] = molecular target: Muscle, skeletal receptor tyrosine-protein kinase (Homo sapiens) (UniProt O15146); assay: Binding affinity to wild-type human partial length MUSK (M553 to V869 residues) expressed in bacterial expression system assessed as residual binding level at 1 uM by Kinomescan method relative to control
[9] = molecular target: Serine/threonine-protein kinase ULK2 (Homo sapiens) (UniProt Q8IYT8); assay: Binding affinity to wild-type human partial length ULK2 (M1 to S301 residues) expressed in mammalian expression system assessed as residual binding level at 1 uM by Kinomescan method relative to control
[10] = molecular target: SRSF protein kinase 3 (Homo sapiens) (UniProt Q9UPE1); assay: Binding affinity to wild-type human partial length SRPK3 (P41 to P567 residues) expressed in bacterial expression system assessed as residual binding level at 1 uM by Kinomescan method relative to control
[11] = molecular target: Mitogen-activated protein kinase 15 (Homo sapiens) (UniProt Q8TD08); assay: Binding affinity to wild-type human partial length ERK8 (M1 to P437 residues) expressed in bacterial expression system assessed as residual binding level at 1 uM by Kinomescan method relative to control
[12] = molecular target: Dual specificity protein kinase CLK3 (Homo sapiens) (UniProt P49761); assay: Binding affinity to wild-type human full length CLK3 (M1 to R490 residues) expressed in bacterial expression system assessed as residual binding level at 1 uM by Kinomescan method relative to control; outline: as §2
Sequence of Dual specificity protein kinase CLK3 (Homo sapiens) (P49761 whole entry, looked up, the tested form may be a part): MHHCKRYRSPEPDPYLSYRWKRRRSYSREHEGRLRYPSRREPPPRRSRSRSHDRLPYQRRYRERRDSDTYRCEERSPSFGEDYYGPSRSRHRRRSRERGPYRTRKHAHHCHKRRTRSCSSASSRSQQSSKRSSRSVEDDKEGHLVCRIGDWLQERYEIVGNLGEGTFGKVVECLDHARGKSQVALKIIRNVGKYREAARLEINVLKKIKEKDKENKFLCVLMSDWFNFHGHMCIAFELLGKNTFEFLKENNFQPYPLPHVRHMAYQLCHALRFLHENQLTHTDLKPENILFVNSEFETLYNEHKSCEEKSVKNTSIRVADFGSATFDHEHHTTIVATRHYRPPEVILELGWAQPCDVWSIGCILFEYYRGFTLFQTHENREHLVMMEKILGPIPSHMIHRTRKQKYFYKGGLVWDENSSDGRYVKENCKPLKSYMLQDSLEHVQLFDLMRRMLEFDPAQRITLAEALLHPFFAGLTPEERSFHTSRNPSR

[13] = molecular target: Cyclin-dependent kinase 4/cyclin D1 (Homo sapiens) (UniProt P11802+P24385); assay: Binding affinity to wild-type human full length CDK4/cyclinD1 (M1 to E303 residues) expressed in mammalian expression system assessed as residual binding level at 1 uM by Kinomescan method relative to control; outline: as §2
[14] = molecular target: Serine/threonine-protein kinase 36 (Homo sapiens) (UniProt Q9NRP7); assay: Binding affinity to wild-type human partial length STK36 (M1 to T271 residues) expressed in bacterial expression system assessed as residual binding level at 1 uM by Kinomescan method relative to control
Outline: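 Active site-directed competition binding panel (KinomeScan, 468 kinases). Test compound at 1 μM. Read-out is kinase binding remaining versus DMSO control, expressed as percent of control. Scores above 35% are treated as weak binding.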

[15] = molecular target: Receptor tyrosine-protein kinase erbB-3 (Homo sapiens) (UniProt P21860); assay: Binding affinity to wild-type human partial length ERBB3 (G684 to A987 residues) expressed in mammalian expression system assessed as residual binding level at 1 uM by Kinomescan method relative to control
[16] = molecular target: Homeodomain-interacting protein kinase 3 (Homo sapiens) (UniProt Q9H422); assay: Binding affinity to wild-type human partial length HIPK3 (M153 to N562 residues) expressed in mammalian expression system assessed as residual binding level at 1 uM by Kinomescan method relative to control; outline: as §1
Sequence of Homeodomain-interacting protein kinase 3 (Homo sapiens) (Q9H422 whole entry, looked up, the tested form may be a part): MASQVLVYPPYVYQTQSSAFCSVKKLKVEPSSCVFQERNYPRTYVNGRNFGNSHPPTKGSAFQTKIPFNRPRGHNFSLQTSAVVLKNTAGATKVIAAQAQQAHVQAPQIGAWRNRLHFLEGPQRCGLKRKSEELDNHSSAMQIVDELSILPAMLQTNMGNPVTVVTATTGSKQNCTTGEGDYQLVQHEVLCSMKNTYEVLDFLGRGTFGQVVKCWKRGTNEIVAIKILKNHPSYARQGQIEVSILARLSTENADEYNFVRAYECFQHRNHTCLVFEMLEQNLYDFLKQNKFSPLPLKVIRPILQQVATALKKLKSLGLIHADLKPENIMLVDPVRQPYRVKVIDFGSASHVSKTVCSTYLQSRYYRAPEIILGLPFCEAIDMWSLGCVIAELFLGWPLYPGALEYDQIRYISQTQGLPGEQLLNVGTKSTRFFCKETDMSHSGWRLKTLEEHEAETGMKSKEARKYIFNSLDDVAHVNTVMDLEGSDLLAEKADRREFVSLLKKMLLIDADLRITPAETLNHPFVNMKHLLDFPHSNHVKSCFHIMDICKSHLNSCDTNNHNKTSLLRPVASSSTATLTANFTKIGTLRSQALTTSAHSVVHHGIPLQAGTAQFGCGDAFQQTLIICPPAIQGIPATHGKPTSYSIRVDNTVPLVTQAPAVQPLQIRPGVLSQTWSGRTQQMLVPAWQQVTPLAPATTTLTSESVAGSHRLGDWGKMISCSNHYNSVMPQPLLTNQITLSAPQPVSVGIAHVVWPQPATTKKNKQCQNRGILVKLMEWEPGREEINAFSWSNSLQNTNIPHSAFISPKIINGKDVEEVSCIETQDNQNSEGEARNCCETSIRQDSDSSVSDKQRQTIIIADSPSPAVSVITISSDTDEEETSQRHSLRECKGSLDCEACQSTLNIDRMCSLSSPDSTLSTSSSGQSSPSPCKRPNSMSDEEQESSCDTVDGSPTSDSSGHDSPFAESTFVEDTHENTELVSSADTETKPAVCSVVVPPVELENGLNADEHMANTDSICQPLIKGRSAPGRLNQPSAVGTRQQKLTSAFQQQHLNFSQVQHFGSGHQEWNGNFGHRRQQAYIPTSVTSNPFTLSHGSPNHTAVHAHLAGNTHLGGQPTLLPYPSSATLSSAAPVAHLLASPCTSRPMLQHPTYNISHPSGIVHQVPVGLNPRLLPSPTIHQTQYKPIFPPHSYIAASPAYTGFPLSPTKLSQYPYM

[17] = molecular target: Serine/threonine-protein kinase Nek1 (Homo sapiens) (UniProt Q96PY6); assay: Binding affinity to wild-type human partial length NEK1 (M1 to K278 residues) expressed in bacterial expression system assessed as residual binding level at 1 uM by Kinomescan method relative to control
[18] = molecular target: Serine/threonine-protein kinase MARK1 (Homo sapiens) (UniProt Q9P0L2); assay: Binding affinity to wild-type human partial length MARK1 (Q30 to T341 residues) expressed in bacterial expression system assessed as residual binding level at 1 uM by Kinomescan method relative to control; outline: as §1
[19] = molecular target: Serine/threonine-protein kinase tousled-like 2 (Homo sapiens) (UniProt Q86UE8); assay: Binding affinity to wild-type human partial length TLK2 (E424 to N749 residues) expressed in bacterial expression system assessed as residual binding level at 1 uM by Kinomescan method relative to control
Sequence of Serine/threonine-protein kinase tousled-like 2 (Homo sapiens) (Q86UE8 whole entry, looked up, the tested form may be a part): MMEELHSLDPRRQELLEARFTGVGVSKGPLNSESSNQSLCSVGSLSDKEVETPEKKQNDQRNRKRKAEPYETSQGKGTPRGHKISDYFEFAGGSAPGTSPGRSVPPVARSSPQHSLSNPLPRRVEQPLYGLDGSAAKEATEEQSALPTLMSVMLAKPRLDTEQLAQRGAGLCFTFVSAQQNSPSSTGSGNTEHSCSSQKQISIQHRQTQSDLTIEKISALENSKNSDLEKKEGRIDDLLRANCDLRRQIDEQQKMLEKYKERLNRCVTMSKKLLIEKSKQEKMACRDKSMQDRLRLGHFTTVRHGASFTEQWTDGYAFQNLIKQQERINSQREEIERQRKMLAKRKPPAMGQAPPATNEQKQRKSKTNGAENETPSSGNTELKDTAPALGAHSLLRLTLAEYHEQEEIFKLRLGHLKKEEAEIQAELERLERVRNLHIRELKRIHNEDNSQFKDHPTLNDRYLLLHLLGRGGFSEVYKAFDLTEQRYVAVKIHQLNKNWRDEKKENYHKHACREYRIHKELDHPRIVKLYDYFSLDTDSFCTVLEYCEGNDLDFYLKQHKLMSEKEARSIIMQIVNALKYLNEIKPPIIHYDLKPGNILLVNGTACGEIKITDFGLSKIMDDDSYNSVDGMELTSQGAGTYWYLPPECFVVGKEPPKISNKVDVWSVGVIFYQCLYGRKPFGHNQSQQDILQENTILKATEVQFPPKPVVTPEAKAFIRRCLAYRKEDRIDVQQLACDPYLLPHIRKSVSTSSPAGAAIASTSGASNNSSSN

[20] = molecular target: Mitogen-activated protein kinase 13 (Homo sapiens) (UniProt O15264); assay: Binding affinity to wild-type human full length p38-delta (M1 to L365 residues) expressed in bacterial expression system assessed as residual binding level at 1 uM by Kinomescan method relative to control
Sequence of Mitogen-activated protein kinase 13 (Homo sapiens) (O15264 whole entry, the tested form may be a part): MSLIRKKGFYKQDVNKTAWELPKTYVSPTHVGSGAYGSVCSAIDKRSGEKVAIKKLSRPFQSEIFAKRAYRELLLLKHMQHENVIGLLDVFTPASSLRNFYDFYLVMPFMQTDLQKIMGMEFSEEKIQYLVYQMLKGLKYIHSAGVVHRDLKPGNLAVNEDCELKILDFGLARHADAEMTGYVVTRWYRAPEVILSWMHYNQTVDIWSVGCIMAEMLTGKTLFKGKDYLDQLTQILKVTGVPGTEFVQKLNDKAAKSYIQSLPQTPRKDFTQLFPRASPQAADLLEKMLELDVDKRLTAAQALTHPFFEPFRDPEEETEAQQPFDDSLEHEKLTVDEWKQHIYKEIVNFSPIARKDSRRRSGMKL

[21] = molecular target: Insulin receptor-related protein (Homo sapiens) (UniProt P14616); assay: Binding affinity to wild-type human partial length INSRR (R950 to E1278 residues) expressed in bacterial expression system assessed as residual binding level at 1 uM by Kinomescan method relative to control
Sequence of Insulin receptor-related protein (Homo sapiens) (P14616 27-742 limits assumed): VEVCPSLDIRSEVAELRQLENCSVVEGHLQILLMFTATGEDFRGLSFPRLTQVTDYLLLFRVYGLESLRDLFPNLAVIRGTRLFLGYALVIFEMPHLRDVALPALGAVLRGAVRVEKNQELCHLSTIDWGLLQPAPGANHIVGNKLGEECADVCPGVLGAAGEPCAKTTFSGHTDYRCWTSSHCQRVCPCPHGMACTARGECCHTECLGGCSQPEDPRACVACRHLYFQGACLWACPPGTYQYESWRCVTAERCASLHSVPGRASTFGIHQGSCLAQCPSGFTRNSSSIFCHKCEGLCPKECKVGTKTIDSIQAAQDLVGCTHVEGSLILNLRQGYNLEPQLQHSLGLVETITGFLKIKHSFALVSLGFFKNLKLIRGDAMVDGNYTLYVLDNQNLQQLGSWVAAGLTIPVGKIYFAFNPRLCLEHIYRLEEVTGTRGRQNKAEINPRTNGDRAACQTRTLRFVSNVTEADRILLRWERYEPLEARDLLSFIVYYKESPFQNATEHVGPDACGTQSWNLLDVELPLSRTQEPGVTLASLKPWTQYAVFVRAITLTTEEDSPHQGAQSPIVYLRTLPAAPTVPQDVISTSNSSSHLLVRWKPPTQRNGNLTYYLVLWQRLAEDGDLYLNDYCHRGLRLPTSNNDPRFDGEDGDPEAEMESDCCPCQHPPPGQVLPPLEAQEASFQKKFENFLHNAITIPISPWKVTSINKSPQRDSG
Sequence of Insulin receptor-related protein (Homo sapiens) (P14616 747-1297 limits assumed): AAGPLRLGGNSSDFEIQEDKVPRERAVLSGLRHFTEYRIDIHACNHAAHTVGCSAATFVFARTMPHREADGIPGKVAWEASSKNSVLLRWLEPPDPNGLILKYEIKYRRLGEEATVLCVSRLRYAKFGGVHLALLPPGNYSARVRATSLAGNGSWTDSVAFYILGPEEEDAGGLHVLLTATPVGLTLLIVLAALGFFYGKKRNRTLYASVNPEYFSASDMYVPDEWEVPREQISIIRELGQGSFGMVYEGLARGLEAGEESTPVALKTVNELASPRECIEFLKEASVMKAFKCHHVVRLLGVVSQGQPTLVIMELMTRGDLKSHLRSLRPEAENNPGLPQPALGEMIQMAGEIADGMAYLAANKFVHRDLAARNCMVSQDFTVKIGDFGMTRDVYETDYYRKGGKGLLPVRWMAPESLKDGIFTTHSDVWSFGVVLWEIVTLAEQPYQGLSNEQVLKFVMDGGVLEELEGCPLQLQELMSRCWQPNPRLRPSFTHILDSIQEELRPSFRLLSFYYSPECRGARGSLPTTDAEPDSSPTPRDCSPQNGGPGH

C=CC(=O)Nc1ccccc1Nc1nc(Nc2ccc(N3CCN(C)CC3)cc2)ncc1C(=O)Nc1c(C)cccc1Cl
Activity [1]: 100% | Activity [2]: 100% | Activity [3]: 94% | Activity [4]: 100% | Activity [5]: 100% | Activity [6]: 93% | Activity [7]: 100% | Activity [8]: 100% | Activity [9]: 100% | Activity [10]: 100% | Activity [11]: 100% | Activity [12]: 100% | Activity [13]: 100% | Activity [14]: 47% | Activity [15]: 89% | Activity [16]: 99% | Activity [17]: 100% | Activity [18]: 99% | Activity [19]: 100% | Activity [20]: 100% | Activity [21]: 100%
